In ChEMBL document CHEMBL4118197, “The discovery and preclinical evaluation of BMS-707035, a potent HIV-1 integrase strand transfer inhibitor” (Bioorg Med Chem Lett, 2018) one finds solubility, IC50 and clearance data, which are given here for two compounds.

What is called solubility is the dissolved amount per volume that the medium holds. Low readings indicate little dissolved substance, high ones much dissolved substance. The IC50 is the point on the concentration scale where inhibition reaches its midpoint. A high value points to a need for much substance. Broadly, the clearance is a measure of how efficiently the substance is removed, as volume per time. Higher therefore signals a high capacity for elimination.

Data set [1] in a line: Aqueous solubility of the compound. Type of data set: physicochemical. The method, boiled down: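 Aqueous solubility measured at pH 2.3, 6.1, 7.3 and 8.5, in µg/mL.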
For data set [2], the target named is Human immunodeficiency virus type 1 integrase (Human immunodeficiency virus 1, UniProt Q7ZJM1). As to the kind of experiment: Inhibition of HIV1 integrase strand transfer activity.
The nature of data set [3]: Clearance in Sprague-Dawley rat at 1 mg/kg, iv after 4 hrs. Type of data set: ADME, organism-based. Conditions: in vivo. The method, boiled down:
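Male Sprague-Dawley rats given 1 mpk IV in PEG400/ethanol (90:10); blood sampled at 5 and 30 min and 1, 2 and 4 h post-dose; clearance from plasma profile.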

Sequence of Human immunodeficiency virus type 1 integrase (Q7ZJM1 whole entry): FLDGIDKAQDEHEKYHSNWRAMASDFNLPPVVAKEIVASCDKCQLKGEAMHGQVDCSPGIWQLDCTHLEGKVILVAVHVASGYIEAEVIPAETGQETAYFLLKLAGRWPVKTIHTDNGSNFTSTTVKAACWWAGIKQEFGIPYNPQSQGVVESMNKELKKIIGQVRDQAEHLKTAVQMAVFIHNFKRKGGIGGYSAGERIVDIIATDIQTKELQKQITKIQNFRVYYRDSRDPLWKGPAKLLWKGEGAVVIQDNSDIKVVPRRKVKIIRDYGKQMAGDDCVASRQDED

With `O=C(NCc1ccc(F)cc1S(=O)(=O)N1CCOCC1)c1nc2n(c(=O)c1O)CCCC21CCCC1`, the solubility in data set [1] is at most 5 µg/mL. In data set [2], this compound came in with an IC50 of 11 nM.

Compound `CNC(=O)c1cc(F)ccc1CNC(=O)c1nc2n(c(=O)c1O)CCOC2(C)C` returned a clearance in data set [3] of 22 mL/min/kg. In data set [2], this compound came in with an IC50 of 11 nM.
